Calls of active or inactive are those of the source. The rule behind the calls is not given here.
Columns and labels:
[1] = Equipotent molar ratio relative to D-AP5 (1.0) on neonatal rat motoneurones.; type: functional
[2] = Equipotent molar ratio relative to D-AP5 (1.0) on neonatal rat motoneurones; type: functional
Procedure, shortened: (§1)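 Isolated neonatal rat spinal cord in vitro, recording from motoneurones. Antagonist potency is given as an equipotent molar ratio against D-AP5, with D-AP5 set to 1.0.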

[3] = Equipotent molar ratio relative to D-AP5 (1.0) on neonatal rat motoneurones.; inactive; type: functional; procedure, shortened: as §1
Mus musculus = assay: (§2) Tested for anticonvulsant activity following intracerebroventricular administration against sound-induced clonic convulsions in DBA/2 mice.; type: functional
Procedure, shortened: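 Intracerebroventricular dosing in DBA/2 mice at several doses, 7–11 mice per drug. Mice were exposed to sound, and protection against clonic (audiogenic) seizures was scored. Values were derived from dose–response data with 95% confidence limits. Overt behaviour (ataxia) and rectal temperature were also monitored.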

[4] = as §2; type: functional, Mus musculus
Procedure, shortened: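 Intracerebroventricular injection in DBA/2 mice, 7–11 mice per compound, several doses per compound. Read-out is protection against sound-induced (audiogenic) clonic seizures. Values carry 95% confidence limits. Overt behaviour (ataxia) and rectal temperature were also noted.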

Row | SMILES | Ratio [1] | also measured
1 | N[C@]1(C(=O)O)C[C@H](C(=O)CP(=O)(O)O)C1 | 0.33 | –
2 | N[C@]1(C(=O)O)C[C@H](CCP(=O)(O)O)C1 | 0.32 | –
3 | N[C@]1(C(=O)O)C[C@H](CCC(=O)O)C1 | – | Ratio [2]: 1.8
4 | N[C@]1(C(=O)O)C[C@@H](CCC(=O)O)C1 | – | Ratio [2]: 7.9
5 | N[C@]1(C(=O)O)C[C@@](C(=O)O)(C2CC2C(=O)O)C1 (some centres undefined) | – | Ratio [3]: inactive
6 | NC1(C(=O)O)CC([C@H](O)CP(=O)(O)O)C1 (some centres undefined) | 1 | –
7 | N[C@@H](CCCP(=O)(O)O)C(=O)O | – | Ratio [2]: 1
8 | N[C@]1(C(=O)O)C[C@](C(=O)O)(C2CC2C(=O)O)C1 (some centres undefined) | 0.28 | ED50 (Mus musculus): 0.089 µg; ED50 [4]: 0.36 nmol
9 | NC1(C(=O)O)CC([C@@H](O)CP(=O)(O)O)C1 (some centres undefined) | 0.39 | –
10 | O=C(O)C1CN(CCCP(=O)(O)O)CCN1 (racemic) | 0.2 | –
11 | N[C@]1(C(=O)O)C[C@@H](CCP(=O)(O)O)C1 | 1.1 | –
12 | N[C@]1(C(=O)O)C[C@@H](C(=O)CP(=O)(O)O)C1 | 4.2 | –

— ChEMBL document CHEMBL1127789, “Synthesis, NMDA receptor antagonist activity, and anticonvulsant action of 1-aminocyclobutanecarboxylic acid derivatives” (1994)
